Reference: ChEMBL document CHEMBL5303300, “EUbOPEN Chemogenomics Library - Multiplex” (2023)
Where “and” joins values, the source holds several entries; their conditions need not be identical. Equal entries are not always repeated.

What was measured:
Format in all cases: toxicity, cell-based
[1] = test system: U2OS; experiment: Multiplex assay against U2OS; conditions: human, number of replicates 2
Procedure, shortened: (§1)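 On a CQ1 microscope at 37°C and 5% CO2, live cells were imaged after compound addition. They had been stained at seeding with Hoechst33342, BioTracker Green Microtubule Cytoskeleton Dye, MitoTracker Red and Annexin V Alexa Fluor 680. CellPathfinder machine-learning gating assigned cells to Hoechst high-intensity objects or normal cells, normal cells to healthy, pyknosed or fragmented nuclei, and pyknosed cells to mitotic or apoptotic. Tubulin, mitochondrial-mass and membrane-permeability phenotypes are per cents of healthy-nucleus cells.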

[2] = test system: Fibroblast; experiment: Multiplex assay against human fibroblast; conditions: number of replicates 2; procedure, shortened: as §1
[3] = test system: HEK-293T; experiment: Multiplex assay against HEK293T; conditions: human, number of replicates 2; procedure, shortened: as §1
[4] = 12 h, 1 µM, compound concentration 1 uM
[5] = 12 h, 10 µM, compound concentration 10 uM
[6] = 24 h, 1 µM, compound concentration 1 uM
[7] = 24 h, 10 µM, compound concentration 10 uM
[8] = 48 h, 1 µM, compound concentration 1 uM
[9] = 48 h, 10 µM, compound concentration 10 uM

Question: What does the source list for `CN(C)C/C=C/C(=O)Nc1cc2c(Nc3ccc(F)c(Cl)c3)ncnc2cc1OC[C@@H]1CCCO1`?
Answer: Population Apoptotic (%) [1, 4]: 66% and 86%; Population Healthy Nuclei (%) [1, 4]: 40% and 79%; Population Hoechst High Intensity Objects (%) [1, 4]: 0%; Population Membrane Permeable-Phenotype (%) [1, 4]: 27% and 24%; Population Mitochondria Different-Phenotype (%) [1, 4]: 9% and 22%; Population Mitotic Cells (%) [1, 4]: 33% and 13%; Population Normal (%) [1, 4]: 100%; Population Pyknosed Nuclei (%) [1, 4]: 22% and 14%; Population Tubulin-Different-Phenotype (%) [1, 4]: 63% and 53%; Population Apoptotic (%) [1, 5]: 76% and 59%; Population Healthy Nuclei (%) [1, 5]: 23% and 66%; Population Hoechst High Intensity Objects (%) [1, 5]: 0%; Population Membrane Permeable-Phenotype (%) [1, 5]: 66% and 25%; Population Mitochondria Different-Phenotype (%) [1, 5]: 50% and 48%; Population Mitotic Cells (%) [1, 5]: 23% and 40%; Population Normal (%) [1, 5]: 100% and 99%; Population Pyknosed Nuclei (%) [1, 5]: 50% and 25%; Population Tubulin-Different-Phenotype (%) [1, 5]: 83% and 97%; Population Apoptotic (%) [1, 6]: 71% and 77%; Population Healthy Nuclei (%) [1, 6]: 42% and 74%; Population Hoechst High Intensity Objects (%) [1, 6]: 0%; Population Membrane Permeable-Phenotype (%) [1, 6]: 14% and 18%; Population Mitochondria Different-Phenotype (%) [1, 6]: 21% and 36%; Population Mitotic Cells (%) [1, 6]: 28% and 22%; Population Normal (%) [1, 6]: 100% and 99%; Population Pyknosed Nuclei (%) [1, 6]: 21% and 20%; Population Tubulin-Different-Phenotype (%) [1, 6]: 35% and 48%; Population Apoptotic (%) [1, 7]: 85% and 65%; Population Hoechst High Intensity Objects (%) [1, 7]: 0% and 1%; Population Membrane Permeable-Phenotype (%) [1, 7]: 100% and 35%; Population Mitochondria Different-Phenotype (%) [1, 7]: 80% and 70%; Population Mitotic Cells (%) [1, 7]: 14% and 34%; Population Normal (%) [1, 7]: 100% and 98%; Population Pyknosed Nuclei (%) [1, 7]: 46% and 37%; Population Tubulin-Different-Phenotype (%) [1, 7]: 100% and 93%; Population Apoptotic (%) [1, 8]: 66% and 88%; Population Healthy Nuclei (%) [1, 8]: 39% and 76%; Population Hoechst High Intensity Objects (%) [1, 8]: 0%; Population Membrane Permeable-Phenotype (%) [1, 8]: 27% and 14%; Population Mitochondria Different-Phenotype (%) [1, 8]: 45% and 26%; Population Mitotic Cells (%) [1, 8]: 33% and 11%; Population Normal (%) [1, 8]: 100%; Population Pyknosed Nuclei (%) [1, 8]: 21% and 18%; Population Tubulin-Different-Phenotype (%) [1, 8]: 63% and 40%; Population Apoptotic (%) [1, 9]: 76% and 90%; Population Hoechst High Intensity Objects (%) [1, 9]: 0% and 2%; Population Membrane Permeable-Phenotype (%) [1, 9]: 100% and 50%; Population Mitochondria Different-Phenotype (%) [1, 9]: 100% and 79%; Population Mitotic Cells (%) [1, 9]: 23% and 10%; Population Normal (%) [1, 9]: 100% and 97%; Population Pyknosed Nuclei (%) [1, 9]: 43% and 56%; Population Tubulin-Different-Phenotype (%) [1, 9]: 100% and 89%; Population Apoptotic (%) [2, 4]: 31% and 30%; Population Fragmented Nuclei (%) [2, 4]: 16% and 20%; Population Healthy Nuclei (%) [2, 4]: 57% and 60%; Population Hoechst High Intensity Objects (%) [2, 4]: 0%; Population Membrane Permeable-Phenotype (%) [2, 4]: 14% and 13%; Population Mitochondria Different-Phenotype (%) [2, 4]: 0% and 1%; Population Mitotic Cells (%) [2, 4]: 68% and 69%; Population Normal (%) [2, 4]: 99% and 100%; Population Pyknosed Nuclei (%) [2, 4]: 26% and 18%; Population Tubulin-Different-Phenotype (%) [2, 4]: 67% and 54%; Total Cell Count [2, 4]: 169 and 229; Population Apoptotic (%) [2, 5]: 40% and 32%; Population Fragmented Nuclei (%) [2, 5]: 12% and 15%; Population Healthy Nuclei (%) [2, 5]: 41% and 47%; Population Hoechst High Intensity Objects (%) [2, 5]: 1% and 3%; Population Membrane Permeable-Phenotype (%) [2, 5]: 46% and 40%; Population Mitochondria Different-Phenotype (%) [2, 5]: 9% and 11%; Population Mitotic Cells (%) [2, 5]: 59% and 67%; Population Normal (%) [2, 5]: 98% and 96%; Population Pyknosed Nuclei (%) [2, 5]: 46% and 36%; Population Tubulin-Different-Phenotype (%) [2, 5]: 78% and 88%; Total Cell Count [2, 5]: 181 and 317; Population Apoptotic (%) [2, 6]: 50% and 67%; Population Fragmented Nuclei (%) [2, 6]: 14% and 20%; Population Healthy Nuclei (%) [2, 6]: 65% and 66%; Population Hoechst High Intensity Objects (%) [2, 6]: 0%; Population Membrane Permeable-Phenotype (%) [2, 6]: 6% and 8%; Population Mitochondria Different-Phenotype (%) [2, 6]: 2% and 5%; Population Mitotic Cells (%) [2, 6]: 50% and 32%; Population Normal (%) [2, 6]: 99% and 100%; Population Pyknosed Nuclei (%) [2, 6]: 19% and 13%; Population Tubulin-Different-Phenotype (%) [2, 6]: 69% and 51%; Total Cell Count [2, 6]: 155 and 235; Population Apoptotic (%) [2, 7]: 68% and 65%; Population Fragmented Nuclei (%) [2, 7]: 17% and 13%; Population Healthy Nuclei (%) [2, 7]: 27% and 29%; Population Hoechst High Intensity Objects (%) [2, 7]: 2% and 6%; Population Membrane Permeable-Phenotype (%) [2, 7]: 27% and 28%; Population Mitochondria Different-Phenotype (%) [2, 7]: 45% and 47%; Population Mitotic Cells (%) [2, 7]: 31% and 34%; Population Normal (%) [2, 7]: 97% and 93%; Population Pyknosed Nuclei (%) [2, 7]: 54% and 56%; Population Tubulin-Different-Phenotype (%) [2, 7]: 80% and 77%; Total Cell Count [2, 7]: 147 and 216; Population Apoptotic (%) [2, 8]: 72% and 80%; Population Fragmented Nuclei (%) [2, 8]: 15% and 23%; Population Healthy Nuclei (%) [2, 8]: 68% and 64%; Population Hoechst High Intensity Objects (%) [2, 8]: 0% and 1%; Population Membrane Permeable-Phenotype (%) [2, 8]: 5% and 3%; Population Mitochondria Different-Phenotype (%) [2, 8]: 11% and 5%; Population Mitotic Cells (%) [2, 8]: 28% and 20%; Population Normal (%) [2, 8]: 100% and 98%; Population Pyknosed Nuclei (%) [2, 8]: 15% and 11%; Population Tubulin-Different-Phenotype (%) [2, 8]: 55% and 42%; Total Cell Count [2, 8]: 157 and 217; Population Apoptotic (%) [2, 9]: 89% and 84%; Population Fragmented Nuclei (%) [2, 9]: 27% and 18%; Population Healthy Nuclei (%) [2, 9]: 24% and 32%; Population Hoechst High Intensity Objects (%) [2, 9]: 5% and 14%; Population Membrane Permeable-Phenotype (%) [2, 9]: 36% and 40%; Population Mitochondria Different-Phenotype (%) [2, 9]: 50% and 42%; Population Mitotic Cells (%) [2, 9]: 10% and 15%; Population Normal (%) [2, 9]: 94% and 85%; Population Pyknosed Nuclei (%) [2, 9]: 47% and 48%; Population Tubulin-Different-Phenotype (%) [2, 9]: 76%; Total Cell Count [2, 9]: 128 and 187; Population Apoptotic (%) [3, 4]: 39% and 48%; Population Fragmented Nuclei (%) [3, 4]: 3% and 2%; Population Healthy Nuclei (%) [3, 4]: 83% and 85%; Population Hoechst High Intensity Objects (%) [3, 4]: 7% and 8%; Population Membrane Permeable-Phenotype (%) [3, 4]: 4% and 5%; Population Mitochondria Different-Phenotype (%) [3, 4]: 32% and 29%; Population Mitotic Cells (%) [3, 4]: 60% and 51%; Population Normal (%) [3, 4]: 92% and 91%; Population Pyknosed Nuclei (%) [3, 4]: 13% and 12%; Population Tubulin-Different-Phenotype (%) [3, 4]: 94% and 91%; Total Cell Count [3, 4]: 593 and 650; Population Apoptotic (%) [3, 5]: 72% and 76%; Population Fragmented Nuclei (%) [3, 5]: 2% and 4%; Population Healthy Nuclei (%) [3, 5]: 75% and 78%; Population Hoechst High Intensity Objects (%) [3, 5]: 20% and 28%; Population Membrane Permeable-Phenotype (%) [3, 5]: 2% and 4%; Population Mitochondria Different-Phenotype (%) [3, 5]: 73% and 75%; Population Mitotic Cells (%) [3, 5]: 27% and 23%; Population Normal (%) [3, 5]: 79% and 71%; Population Pyknosed Nuclei (%) [3, 5]: 21% and 17%; Population Tubulin-Different-Phenotype (%) [3, 5]: 60% and 66%; Total Cell Count [3, 5]: 256 and 344; Population Apoptotic (%) [3, 6]: 57% and 51%; Population Fragmented Nuclei (%) [3, 6]: 6% and 5%; Population Healthy Nuclei (%) [3, 6]: 87% and 86%; Population Hoechst High Intensity Objects (%) [3, 6]: 8%; Population Membrane Permeable-Phenotype (%) [3, 6]: 4%; Population Mitochondria Different-Phenotype (%) [3, 6]: 21% and 18%; Population Mitotic Cells (%) [3, 6]: 42% and 48%; Population Normal (%) [3, 6]: 91%; Population Pyknosed Nuclei (%) [3, 6]: 6% and 8%; Population Tubulin-Different-Phenotype (%) [3, 6]: 81% and 83%; Total Cell Count [3, 6]: 811 and 859; Population Apoptotic (%) [3, 7]: 89% and 76%; Population Fragmented Nuclei (%) [3, 7]: 3% and 1%; Population Healthy Nuclei (%) [3, 7]: 62% and 73%; Population Hoechst High Intensity Objects (%) [3, 7]: 25% and 29%; Population Membrane Permeable-Phenotype (%) [3, 7]: 7% and 0%; Population Mitochondria Different-Phenotype (%) [3, 7]: 74% and 79%; Population Mitotic Cells (%) [3, 7]: 10% and 23%; Population Normal (%) [3, 7]: 74% and 70%; Population Pyknosed Nuclei (%) [3, 7]: 33% and 24%; Population Tubulin-Different-Phenotype (%) [3, 7]: 60% and 57%; Total Cell Count [3, 7]: 303 and 369; Population Apoptotic (%) [3, 8]: 32% and 29%; Population Fragmented Nuclei (%) [3, 8]: 11% and 10%; Population Healthy Nuclei (%) [3, 8]: 83% and 85%; Population Hoechst High Intensity Objects (%) [3, 8]: 9% and 10%; Population Membrane Permeable-Phenotype (%) [3, 8]: 7% and 5%; Population Mitochondria Different-Phenotype (%) [3, 8]: 5% and 4%; Population Mitotic Cells (%) [3, 8]: 67% and 70%; Population Normal (%) [3, 8]: 90% and 89%; Population Pyknosed Nuclei (%) [3, 8]: 4%; Population Tubulin-Different-Phenotype (%) [3, 8]: 60% and 62%; Total Cell Count [3, 8]: 1468 and 1438; Population Apoptotic (%) [3, 9]: 87% and 89%; Population Fragmented Nuclei (%) [3, 9]: 9% and 8%; Population Healthy Nuclei (%) [3, 9]: 43% and 53%; Population Hoechst High Intensity Objects (%) [3, 9]: 31% and 32%; Population Membrane Permeable-Phenotype (%) [3, 9]: 4% and 1%; Population Mitochondria Different-Phenotype (%) [3, 9]: 81% and 83%; Population Mitotic Cells (%) [3, 9]: 12% and 10%; Population Normal (%) [3, 9]: 68% and 67%; Population Pyknosed Nuclei (%) [3, 9]: 47% and 38%; Population Tubulin-Different-Phenotype (%) [3, 9]: 52% and 58%; Total Cell Count [3, 9]: 355 and 410
